PMC12541583 (Acta Pharmaceutica Sinica. B, 2025)

Experiments:
PARP1 [1] = target: PARP1 (Rattus norvegicus, UniProt P27008); assay: In vitro autoradiography of [18F]AZD9574 on rat brain sections; assay type: binding; settings: blocker 10 μmol/L
MDR1 (P-gp) = MDR1 (P-gp) (Homo sapiens, UniProt P08183); assay: In vitro Pg-P efflux assay; assay type: in vitro ADME; settings: not told
CYP1A2 = target: T1, CYP1A2 (Homo sapiens, UniProt P05177); assay: CYP interactions, CYP1A2; assay type: in vitro ADME
T1 sequence (P05177 1-516): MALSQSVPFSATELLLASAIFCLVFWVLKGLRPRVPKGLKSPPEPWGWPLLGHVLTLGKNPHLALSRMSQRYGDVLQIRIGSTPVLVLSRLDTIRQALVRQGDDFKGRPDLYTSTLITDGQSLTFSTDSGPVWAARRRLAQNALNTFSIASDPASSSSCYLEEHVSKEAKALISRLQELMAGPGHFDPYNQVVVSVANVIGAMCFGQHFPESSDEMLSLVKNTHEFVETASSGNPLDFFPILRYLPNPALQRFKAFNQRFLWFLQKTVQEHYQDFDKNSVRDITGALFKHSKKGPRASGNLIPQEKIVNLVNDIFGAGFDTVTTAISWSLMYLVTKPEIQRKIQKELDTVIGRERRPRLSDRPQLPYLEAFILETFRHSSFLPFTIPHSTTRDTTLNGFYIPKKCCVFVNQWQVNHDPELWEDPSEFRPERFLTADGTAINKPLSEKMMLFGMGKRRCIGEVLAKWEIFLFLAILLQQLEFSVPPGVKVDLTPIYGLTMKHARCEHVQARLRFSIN

CYP2D6 = CYP2D6 (Homo sapiens, UniProt P10635); assay: CYP interactions, CYP2D6; assay type: in vitro ADME
CYP2C19 = CYP2C19 (Homo sapiens, UniProt P33261); assay: CYP interactions, CYP2C19; assay type: in vitro ADME
CYP3A4 = CYP3A4 (Homo sapiens, UniProt P08684); assay: CYP interactions, CYP3A4; assay type: in vitro ADME
CYP2C9 = CYP2C9 (Homo sapiens, UniProt P11712); assay: CYP interactions, CYP2C9; assay type: in vitro ADME
CYP19A = target: T2, CYP19A (Homo sapiens, UniProt P11511); assay: CYP interactions, CYP19A; assay type: in vitro ADME
T2 sequence (P11511 1-503): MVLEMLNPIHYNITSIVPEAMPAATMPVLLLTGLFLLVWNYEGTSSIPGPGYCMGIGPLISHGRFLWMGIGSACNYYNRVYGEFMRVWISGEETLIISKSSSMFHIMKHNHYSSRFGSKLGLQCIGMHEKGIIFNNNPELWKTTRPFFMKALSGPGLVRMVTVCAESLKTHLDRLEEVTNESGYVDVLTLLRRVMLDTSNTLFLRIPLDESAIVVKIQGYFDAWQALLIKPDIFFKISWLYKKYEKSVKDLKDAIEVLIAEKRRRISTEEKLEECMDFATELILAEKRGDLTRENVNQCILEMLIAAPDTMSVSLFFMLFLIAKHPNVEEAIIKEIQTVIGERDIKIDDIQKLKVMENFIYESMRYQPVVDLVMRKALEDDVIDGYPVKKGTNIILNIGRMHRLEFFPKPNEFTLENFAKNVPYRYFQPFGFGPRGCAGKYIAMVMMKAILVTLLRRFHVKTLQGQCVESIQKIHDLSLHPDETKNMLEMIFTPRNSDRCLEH

[2] = target: human ether-a-go-go-related gene (hERG) channel (Homo sapiens, UniProt Q12809); assay: In vitro hERG channel safety
HepG2 cells = assay: CellTiter-Glo luminescent cell viability assay in HepG2 cells; assay type: cell-based; settings: Homo sapiens, HepG2, read-out: HepG2 IC50
PARP1 [3] = assay: In vitro autoradiography of [18F]AZD9574 on NHP cerebellum brain sections; assay type: binding; settings: blocker 10 μmol/L
In short: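 Rat and NHP brain sections were pre-incubated 10 min at ambient temperature in 50 mmol/L Tris–HCl with 0.1% BSA. They were then incubated 1 h with radioligand (~4 μCi/mL, ~4 nmol/L), with blockers at 10 μmol/L added beforehand. Sections were rinsed twice for 2 min in ice-cold buffer with ethanol, dipped in cold water, air-dried and exposed to imaging plates overnight. ROI radioactivity was taken as % of control; mean ± SD, n = 3.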

PARP1 [4] = target: PARP1 (Macaca mulatta, UniProt H9FQ77); assay: NHP PET imaging of [18F]AZD9574, baseline and blocking; assay type: in vivo, rhesus monkeys
In short: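 An iv bolus of tracer (4.05 ± 0.54 mCi) was followed by 90 min dynamic 3D PET acquisition in 36 frames. ROIs were drawn on co-registered T1-weighted MRI. Regional SUV time–activity curves were generated; baseline scans n = 2 animals.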

PC3 cell lines = assay: In vitro cellular uptake and blocking of [18F]AZD9574 in PC3 cells; assay type: cell-based; settings: blocker 1 μmol/L
In short: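 PC3 cells were grown in F-12K with 10% FBS and 1% penicillin–streptomycin at 37 °C, 5% CO2, and seeded at 1×10^5 cells/well 24 h before use. After two PBS rinses, 1 μCi/well tracer plus blocking agent was added in serum-free medium for 60 min at 37 °C. Cells were rinsed twice with cold PBS, lysed in 0.1 mol/L NaOH and counted in a gamma counter.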

PARP1 (Rattus norvegicus, UniProt P27008), sequence (P27008 whole entry): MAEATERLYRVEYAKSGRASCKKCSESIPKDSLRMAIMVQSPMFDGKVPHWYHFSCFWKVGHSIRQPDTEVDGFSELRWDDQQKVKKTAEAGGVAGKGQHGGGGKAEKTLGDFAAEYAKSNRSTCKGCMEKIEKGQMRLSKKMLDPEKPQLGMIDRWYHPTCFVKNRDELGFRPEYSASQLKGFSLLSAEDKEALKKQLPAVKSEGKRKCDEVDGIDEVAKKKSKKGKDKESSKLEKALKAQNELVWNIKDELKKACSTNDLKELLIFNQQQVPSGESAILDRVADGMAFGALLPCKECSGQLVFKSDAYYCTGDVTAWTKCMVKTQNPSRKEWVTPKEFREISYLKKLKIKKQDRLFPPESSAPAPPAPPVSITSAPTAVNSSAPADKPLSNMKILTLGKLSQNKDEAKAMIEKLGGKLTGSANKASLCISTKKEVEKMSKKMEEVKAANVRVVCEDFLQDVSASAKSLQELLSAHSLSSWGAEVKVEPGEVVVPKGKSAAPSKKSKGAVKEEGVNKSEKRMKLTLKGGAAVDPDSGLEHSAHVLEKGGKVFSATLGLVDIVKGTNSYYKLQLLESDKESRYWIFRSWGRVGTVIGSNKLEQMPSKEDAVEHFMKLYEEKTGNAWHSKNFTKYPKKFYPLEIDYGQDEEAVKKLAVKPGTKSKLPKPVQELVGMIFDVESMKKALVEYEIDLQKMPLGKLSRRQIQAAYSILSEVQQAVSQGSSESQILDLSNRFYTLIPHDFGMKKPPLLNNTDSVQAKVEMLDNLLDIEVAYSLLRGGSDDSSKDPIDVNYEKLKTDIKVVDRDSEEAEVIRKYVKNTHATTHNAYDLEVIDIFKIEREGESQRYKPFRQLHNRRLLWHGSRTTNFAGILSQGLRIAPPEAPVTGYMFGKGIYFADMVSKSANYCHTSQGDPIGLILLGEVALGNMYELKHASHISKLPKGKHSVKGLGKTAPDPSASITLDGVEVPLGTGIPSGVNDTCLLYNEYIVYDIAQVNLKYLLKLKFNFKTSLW
PARP1 (Macaca mulatta, UniProt H9FQ77), sequence (H9FQ77 1-1014): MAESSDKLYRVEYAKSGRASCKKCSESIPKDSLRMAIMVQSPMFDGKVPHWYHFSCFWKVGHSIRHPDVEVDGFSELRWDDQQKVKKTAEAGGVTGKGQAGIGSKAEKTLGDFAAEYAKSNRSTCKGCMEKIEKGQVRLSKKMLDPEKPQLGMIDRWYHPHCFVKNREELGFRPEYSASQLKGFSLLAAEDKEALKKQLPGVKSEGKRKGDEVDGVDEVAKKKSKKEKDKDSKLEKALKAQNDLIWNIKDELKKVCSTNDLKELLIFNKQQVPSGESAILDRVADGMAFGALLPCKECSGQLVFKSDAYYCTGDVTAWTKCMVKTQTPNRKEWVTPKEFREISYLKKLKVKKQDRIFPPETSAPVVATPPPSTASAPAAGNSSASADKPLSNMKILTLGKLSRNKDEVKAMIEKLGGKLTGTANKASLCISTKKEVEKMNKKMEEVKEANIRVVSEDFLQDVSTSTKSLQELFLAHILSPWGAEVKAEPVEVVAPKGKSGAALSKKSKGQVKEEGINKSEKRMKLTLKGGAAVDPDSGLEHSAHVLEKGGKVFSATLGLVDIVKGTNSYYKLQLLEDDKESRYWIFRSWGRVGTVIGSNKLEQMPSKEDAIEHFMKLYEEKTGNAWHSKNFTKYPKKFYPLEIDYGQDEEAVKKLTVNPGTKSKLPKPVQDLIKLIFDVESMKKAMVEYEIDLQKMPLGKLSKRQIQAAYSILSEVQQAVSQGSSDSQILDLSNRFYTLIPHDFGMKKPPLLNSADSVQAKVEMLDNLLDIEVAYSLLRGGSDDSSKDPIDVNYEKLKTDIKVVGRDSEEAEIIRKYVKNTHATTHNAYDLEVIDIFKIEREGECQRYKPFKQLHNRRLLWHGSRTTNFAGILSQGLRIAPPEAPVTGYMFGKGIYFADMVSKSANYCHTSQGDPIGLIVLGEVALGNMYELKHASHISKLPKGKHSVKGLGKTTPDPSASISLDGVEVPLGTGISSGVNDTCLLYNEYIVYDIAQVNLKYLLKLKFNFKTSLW
CYP2D6, sequence (P10635 whole entry, species assumed): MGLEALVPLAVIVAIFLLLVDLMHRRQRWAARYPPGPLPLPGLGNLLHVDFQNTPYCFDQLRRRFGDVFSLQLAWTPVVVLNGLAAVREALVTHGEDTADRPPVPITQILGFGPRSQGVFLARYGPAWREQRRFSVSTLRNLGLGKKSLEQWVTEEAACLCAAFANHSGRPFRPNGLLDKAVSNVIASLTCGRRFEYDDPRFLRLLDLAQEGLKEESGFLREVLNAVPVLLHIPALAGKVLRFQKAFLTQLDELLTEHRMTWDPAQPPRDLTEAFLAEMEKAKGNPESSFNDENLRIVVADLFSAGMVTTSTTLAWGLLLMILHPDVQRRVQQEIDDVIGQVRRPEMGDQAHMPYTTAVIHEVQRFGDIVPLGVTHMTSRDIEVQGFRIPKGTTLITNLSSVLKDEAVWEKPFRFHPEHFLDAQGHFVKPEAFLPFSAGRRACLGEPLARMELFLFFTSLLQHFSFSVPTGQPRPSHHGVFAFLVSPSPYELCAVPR
MDR1 (P-gp), sequence (P08183 whole entry, species assumed): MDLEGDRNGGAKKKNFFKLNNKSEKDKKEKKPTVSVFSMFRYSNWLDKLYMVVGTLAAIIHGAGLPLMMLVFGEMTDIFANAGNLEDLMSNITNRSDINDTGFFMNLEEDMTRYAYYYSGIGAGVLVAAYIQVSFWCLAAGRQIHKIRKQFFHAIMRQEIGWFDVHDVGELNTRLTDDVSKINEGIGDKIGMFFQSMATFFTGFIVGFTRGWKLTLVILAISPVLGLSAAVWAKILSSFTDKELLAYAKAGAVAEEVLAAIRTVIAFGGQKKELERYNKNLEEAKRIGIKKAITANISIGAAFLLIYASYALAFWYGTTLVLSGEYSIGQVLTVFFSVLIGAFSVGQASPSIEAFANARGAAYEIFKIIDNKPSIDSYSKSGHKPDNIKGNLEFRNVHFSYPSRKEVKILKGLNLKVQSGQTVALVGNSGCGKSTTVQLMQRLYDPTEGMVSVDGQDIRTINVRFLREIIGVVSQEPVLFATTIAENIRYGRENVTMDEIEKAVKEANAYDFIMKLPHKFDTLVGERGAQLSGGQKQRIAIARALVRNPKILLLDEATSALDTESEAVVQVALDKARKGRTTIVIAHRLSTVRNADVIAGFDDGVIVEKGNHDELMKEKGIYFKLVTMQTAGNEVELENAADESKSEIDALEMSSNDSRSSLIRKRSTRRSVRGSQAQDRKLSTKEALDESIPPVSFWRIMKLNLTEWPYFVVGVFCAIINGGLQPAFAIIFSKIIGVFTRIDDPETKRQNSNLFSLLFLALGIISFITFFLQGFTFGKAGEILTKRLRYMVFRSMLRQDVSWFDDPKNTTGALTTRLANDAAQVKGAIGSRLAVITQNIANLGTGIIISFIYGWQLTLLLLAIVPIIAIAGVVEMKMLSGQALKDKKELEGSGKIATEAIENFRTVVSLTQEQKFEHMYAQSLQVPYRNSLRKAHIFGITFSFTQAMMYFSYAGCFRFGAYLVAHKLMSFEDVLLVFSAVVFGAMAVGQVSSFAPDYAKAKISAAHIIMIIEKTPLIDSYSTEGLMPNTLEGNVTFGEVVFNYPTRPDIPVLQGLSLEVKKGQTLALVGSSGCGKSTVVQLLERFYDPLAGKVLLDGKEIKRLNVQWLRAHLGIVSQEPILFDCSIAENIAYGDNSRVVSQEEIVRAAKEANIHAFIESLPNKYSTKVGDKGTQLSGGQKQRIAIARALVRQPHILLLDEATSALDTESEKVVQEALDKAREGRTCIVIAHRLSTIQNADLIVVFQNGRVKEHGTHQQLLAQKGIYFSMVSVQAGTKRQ
CYP3A4, sequence (P08684 whole entry, species assumed): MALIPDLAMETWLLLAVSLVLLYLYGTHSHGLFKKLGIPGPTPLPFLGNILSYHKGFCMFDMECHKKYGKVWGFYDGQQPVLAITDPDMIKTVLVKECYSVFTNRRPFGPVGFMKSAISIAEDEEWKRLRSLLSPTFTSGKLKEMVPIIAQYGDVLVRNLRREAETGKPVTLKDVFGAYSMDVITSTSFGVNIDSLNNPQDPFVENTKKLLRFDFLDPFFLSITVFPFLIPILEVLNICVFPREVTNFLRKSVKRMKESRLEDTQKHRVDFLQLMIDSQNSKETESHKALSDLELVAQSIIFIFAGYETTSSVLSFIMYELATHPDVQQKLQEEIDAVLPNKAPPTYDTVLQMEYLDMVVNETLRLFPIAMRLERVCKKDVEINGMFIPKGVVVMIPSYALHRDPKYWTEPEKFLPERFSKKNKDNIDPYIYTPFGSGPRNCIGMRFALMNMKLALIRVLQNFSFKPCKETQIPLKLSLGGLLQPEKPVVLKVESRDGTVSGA
CYP2C19, sequence (P33261 whole entry, species assumed): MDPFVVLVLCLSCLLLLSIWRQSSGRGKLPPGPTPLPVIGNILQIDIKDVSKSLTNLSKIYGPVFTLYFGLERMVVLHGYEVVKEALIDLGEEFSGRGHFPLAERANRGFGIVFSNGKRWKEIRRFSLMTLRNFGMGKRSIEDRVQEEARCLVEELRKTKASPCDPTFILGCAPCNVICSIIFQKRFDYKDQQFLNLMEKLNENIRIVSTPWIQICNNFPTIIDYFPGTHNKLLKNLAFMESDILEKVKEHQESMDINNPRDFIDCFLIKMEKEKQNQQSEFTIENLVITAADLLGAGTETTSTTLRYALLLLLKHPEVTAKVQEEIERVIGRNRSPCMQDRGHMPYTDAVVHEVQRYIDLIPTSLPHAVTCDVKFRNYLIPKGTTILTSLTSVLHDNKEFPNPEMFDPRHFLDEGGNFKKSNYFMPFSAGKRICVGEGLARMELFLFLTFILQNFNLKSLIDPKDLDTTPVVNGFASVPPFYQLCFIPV

For `COC1CCN(C(=O)c2cc(Cc3n[nH]c(=O)c4ccccc34)ccc2F)CC1` [AZD2461], the “reduction of [18F]AZD9574 radioactivity accumulation in all brain regions” value (“reduction … in all brain regions” for short) (PARP1 [1]) was “greater than 85%”.
With `CNC(=O)c1ccc(N2CCN(Cc3ccc4nc(C)c(=O)[nH]c4c3F)CC2)c(F)n1` [compound 5, 6-fluoro-5-(4-((5-fluoro-2-methyl-3-oxo-3,4-dihydroquinoxalin-6-yl)methyl)piperazin-1-yl)-N-methylpicolinamide] the Papp A→B (MDR1 (P-gp)) was 425 nm/s, the IC50 (CYP1A2) was over 5 µM and the IC50 (CYP2D6) was over 5 µM. For the same compound, the IC50 (CYP2C19) was over 5 µM, the IC50 (CYP3A4) was over 5 µM and the IC50 (CYP2C9) was over 5 µM. The IC50 (CYP19A) was over 5 µM, the IC50 [2] was over 100 µM and the IC50 (HepG2 cells) was over 100 µM. For the same compound, the “effect on [18F]AZD9574 uptake in the cerebellum” value (PARP1 [3]) was “substantial uptake reduction”, the “reduction of [18F]AZD9574 radioactivity accumulation in the cerebellum (area under curve 60-90 min)” value (PARP1 [4]; pretreatment 0.05 mg/kg) was 37.7% and the “reduction of [18F]AZD9574 radioactivity accumulation in the cerebellum (area under curve 60-90 min)” value (PARP1 [4]; pretreatment 0.5 mg/kg) was 63.4%.
`O=C(c1cc(Cc2n[nH]c(=O)c3ccccc23)ccc1F)N1CCN(C(=O)C2CC2)CC1` [olaparib, reference compound] was tested, and the “effect on [18F]AZD9574 uptake” value (PC3 cell lines) was “significantly attenuated” and the “effect on [18F]AZD9574 uptake in the cerebellum” value (PARP1 [3]) was “substantial uptake reduction”.
For `C[C@]12CCCN1CC1=NNC(=O)c3cc(F)cc4[nH]c2c1c34` [pamiparib], the “reduction … in all brain regions” value (PARP1 [1]) was “greater than 85%”.
For `CNCc1ccc(-c2[nH]c3cc(F)cc4c3c2CCNC4=O)cc1` [rucaparib], the “reduction … in all brain regions” value (PARP1 [1]) was “greater than 85%”.
`C[C@]1(c2nc3c(C(N)=O)cccc3[nH]2)CCCN1` [veliparib] was tested, and the “reduction … in all brain regions” value (PARP1 [1]) was “greater than 85%”.
